Laboratory results reported in ChEMBL document CHEMBL1156500, “Characterization of the metabolic activation of hepatitis C virus nucleoside inhibitor beta-D-2'-Deoxy-2'-fluoro-2'-C-methylcytidine (PSI-6130) and identification of a novel active 5'-triphosphate species” (J Biol Chem, 2007).

Experiments:
Hepatocyte [1] = assay: Drug uptake in human hepatocyte at 250 uM after 24 hrs assessed per 10^6 cells; assay type: ADME, cell-based; details: hepatocytes
Outline: (§1)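 Primary human hepatocytes from 3 donors were plated on collagen and recovered for ≥18 h. They were exposed for 24 h, in duplicate, to 0–250 μM drug: 3H-labelled material diluted with unlabelled compound. Total intracellular radioactivity and individual phosphates were measured in methanol extracts by SAX HPLC with radiometric detection. Results are pmol/10^6 cells, mean ± S.D.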

Hepatocyte [2] = assay: Drug uptake in human hepatocyte at 100 uM after 24 hrs assessed per 10^6 cells; assay type: ADME, cell-based; details: hepatocytes; outline: as §1
Hepatitis C virus = assay: Antiviral activity against HCV 1b Con1 in 2209-23 cells after 72 hrs by luciferase based replicon assay; assay type: functional, organism-based, Hepacivirus hominis; details: genotype 1b Con 1, 2209-23, 72 h
Outline: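 Huh7-derived 2209-23 cells carrying a bicistronic genotype 1b Con1 subgenomic HCV replicon with a Renilla luciferase reporter of RNA replication. Cells were exposed to compound for 72 h, and dose-dependent reduction of luciferase activity was measured to give IC50.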

Hepatocyte [3] = assay: Drug uptake in human hepatocyte at 2 uM after 1 hr assessed per 10^6 cells; assay type: ADME, cell-based; details: hepatocytes
Outline: (§2)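 Primary human hepatocytes from 4 donors were plated at 1.5 million cells/well on collagen and recovered for ≥18 h. They were dosed with 3H-labelled drug at 2 μM (10 μCi/ml) for 1–72 h, in duplicate, at 37°C. Cold 60% methanol extracts were run on SAX ion-exchange HPLC with radiometric detection and compared with reference standards. Results are pmol/10^6 cells, mean ± S.D.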

Hepatocyte [4] = assay: Drug uptake in human hepatocyte at 2 uM after 6 hrs assessed per 10^6 cells; assay type: ADME, cell-based; details: hepatocytes; outline: as §2
Hepatocyte [5] = assay: Drug uptake in human hepatocyte at 2 uM after 16 hrs assessed per 10^6 cells; assay type: ADME, cell-based; details: hepatocytes; outline: as §2
Hepatocyte [6] = assay: Drug uptake in human hepatocyte at 2 uM after 24 hrs assessed per 10^6 cells; assay type: ADME, cell-based; details: hepatocytes
Hepatocyte [7] = assay: Drug uptake in human hepatocyte at 2 uM after 48 hrs assessed per 10^6 cells; assay type: ADME, cell-based; details: hepatocytes; outline: as §2
Hepatocyte [8] = assay: Drug uptake in human hepatocyte at 2 uM after 72 hrs assessed per 10^6 cells; assay type: ADME, cell-based; details: hepatocytes; outline: as §2
Hepatocyte [9] = assay: Drug uptake in human hepatocyte at 2 uM after 6 hrs assessed as 4-amino-1-((2R,3R,4R,5R)-3-fluoro-4-hydroxy-5-(hydroxymethyl)-3-methyl-tetrahydrofuran-2-yl)pyrimitrin-2(1H)-one tri phosphate level per 10^6 cells; assay type: ADME, cell-based; details: hepatocytes; outline: as §2
Hepatocyte [10] = assay: Drug uptake in human hepatocyte at 2 uM after 16 hrs assessed as 4-amino-1-((2R,3R,4R,5R)-3-fluoro-4-hydroxy-5-(hydroxymethyl)-3-methyl-tetrahydrofuran-2-yl)[…]-2(1H)-one tri phosphate level per 10^6 cells; assay type: ADME, cell-based; details: hepatocytes; outline: as §2
Hepatocyte [11] = assay: Drug uptake in human hepatocyte at 2 uM after 24 hrs assessed as 4-amino-1-((2R,3R,4R,5R)-3-fluoro-4-hydroxy-5-(hydroxymethyl)-3-methyl-tetrahydrofuran-2-yl)[…]-2(1H)-one tri phosphate level per 10^6 cells; assay type: ADME, cell-based; details: hepatocytes; outline: as §2
Hepatocyte [12] = assay: Drug uptake in human hepatocyte at 2 uM after 48 hrs assessed as 4-amino-1-((2R,3R,4R,5R)-3-fluoro-4-hydroxy-5-(hydroxymethyl)-3-methyl-tetrahydrofuran-2-yl)pyrimitrin-2(1H)-one tri phosphate level per 10^6 cells; assay type: ADME, cell-based; details: hepatocytes; outline: as §2
Hepatocyte [13] = assay: Drug uptake in human hepatocyte at 2 uM after 72 hrs assessed as 4-amino-1-((2R,3R,4R,5R)-3-fluoro-4-hydroxy-5-(hydroxymethyl)-3-methyl-tetrahydrofuran-2-yl)pyrimitrin-2(1H)-one tri phosphate level per 10^6 cells; assay type: ADME, cell-based; details: hepatocytes; outline: as §2
Hepatocyte [14] = assay: Drug uptake in human hepatocyte at 2 uM after 6 hrs assessed as 1-((2R,3R,4R,5R)-3-fluoro-4-hydroxy-5-(hydroxymethyl)-3-methyl-tetrahydrofuran-2-yl)pyrimitrine-2,4(1H,3H)-trione tri phosphate level per 10^6 cells; assay type: ADME, cell-based; details: hepatocytes; outline: as §2
Hepatocyte [15] = assay: Drug uptake in human hepatocyte at 100 uM after 24 hrs assessed as 1-((2R,3R,4R,5R)-3-fluoro-4-hydroxy-5-(hydroxymethyl)-3-methyl-tetrahydrofuran-2-yl)pyrimidine-2,4(1H,3H)-dione di phosphate level per 10^6 cells; assay type: ADME, cell-based; details: hepatocytes; outline: as §1
Hepatocyte [16] = assay: Drug uptake in human hepatocyte at 250 uM after 24 hrs assessed as 1-((2R,3R,4R,5R)-3-fluoro-4-hydroxy-5-(hydroxymethyl)-3-methyl-tetrahydrofuran-2-yl)pyrimidine-2,4(1H,3H)-dione di phosphate level per 10^6 cells; assay type: ADME, cell-based; details: hepatocytes; outline: as §1
Hepatocyte [17] = assay: Drug uptake in human hepatocyte at 2 uM after 24 hrs assessed as 4-amino-1-((2R,3R,4R,5R)-3-fluoro-4-hydroxy-5-(hydroxymethyl)-3-methyl-tetrahydrofuran-2-yl)pyrimidin-2(1H)-one tri phosphate level per 10^6 cells; assay type: ADME, cell-based; details: hepatocytes; outline: as §1
Hepatocyte [18] = assay: Drug uptake in human hepatocyte at 10 uM after 24 hrs assessed as 4-amino-1-((2R,3R,4R,5R)-3-fluoro-4-hydroxy-5-(hydroxymethyl)-3-methyl-tetrahydrofuran-2-yl)pyrimidin-2(1H)-one tri phosphate level per 10^6 cells; assay type: ADME, cell-based; details: hepatocytes; outline: as §1
Hepatocyte [19] = assay: Drug uptake in human hepatocyte at 25 uM after 24 hrs assessed as 4-amino-1-((2R,3R,4R,5R)-3-fluoro-4-hydroxy-5-(hydroxymethyl)-3-methyl-tetrahydrofuran-2-yl)pyrimidin-2(1H)-one tri phosphate level per 10^6 cells; assay type: ADME, cell-based; details: hepatocytes; outline: as §1
Hepatocyte [20] = assay: Drug uptake in human hepatocyte at 50 uM after 24 hrs assessed as 4-amino-1-((2R,3R,4R,5R)-3-fluoro-4-hydroxy-5-(hydroxymethyl)-3-methyl-tetrahydrofuran-2-yl)pyrimidin-2(1H)-one tri phosphate level per 10^6 cells; assay type: ADME, cell-based; details: hepatocytes; outline: as §1
Hepatocyte [21] = assay: Drug uptake in human hepatocyte at 100 uM after 24 hrs assessed as 4-amino-1-((2R,3R,4R,5R)-3-fluoro-4-hydroxy-5-(hydroxymethyl)-3-methyl-tetrahydrofuran-2-yl)pyrimidin-2(1H)-one tri phosphate level per 10^6 cells; assay type: ADME, cell-based; details: hepatocytes; outline: as §1
Hepatocyte [22] = assay: Drug uptake in human hepatocyte at 250 uM after 24 hrs assessed as 4-amino-1-((2R,3R,4R,5R)-3-fluoro-4-hydroxy-5-(hydroxymethyl)-3-methyl-tetrahydrofuran-2-yl)pyrimidin-2(1H)-one tri phosphate level per 10^6 cells; assay type: ADME, cell-based; details: hepatocytes; outline: as §1

Drug uptake (Hepatocyte [1]): 3591.3 pmol | Drug uptake (Hepatocyte [2]): 1529.9 pmol | IC50 (Hepatitis C virus): 600 nM | Drug uptake (Hepatocyte [3]): 30.4 pmol | Drug uptake (Hepatocyte [4]): 32.9 pmol | Drug uptake (Hepatocyte [5]): 34.4 pmol | Drug uptake (Hepatocyte [6]): 36.4 pmol | Drug uptake (Hepatocyte [7]): 31.9 pmol | Drug uptake (Hepatocyte [8]): 34.6 pmol | Drug uptake (Hepatocyte [9]): 0.6 pmol | Drug uptake (Hepatocyte [10]): 0.7 pmol | Drug uptake (Hepatocyte [11]): 1.1 pmol | Drug uptake (Hepatocyte [12]): 1.3 pmol | Drug uptake (Hepatocyte [13]): 1 pmol | Drug uptake (Hepatocyte [14]): 0.3 pmol | Drug uptake (Hepatocyte [15]): 34.7 pmol | Drug uptake (Hepatocyte [16]): 40.9 pmol | Drug uptake (Hepatocyte [17]): 1.4 pmol | Drug uptake (Hepatocyte [18]): 5.6 pmol | Drug uptake (Hepatocyte [19]): 11.3 pmol | Drug uptake (Hepatocyte [20]): 18.7 pmol | Drug uptake (Hepatocyte [21]): 34.3 pmol | Drug uptake (Hepatocyte [22]): 40.4 pmol
SMILES: C[C@@]1(F)[C@H](O)[C@@H](CO)O[C@H]1n1ccc(N)nc1=O
